The values that follow come from ChEMBL document CHEMBL1126595, “Studies directed toward the design of orally active renin inhibitors. 2. Development of the efficacious, bioavailable renin inhibitor (2S)-2-benzyl-3- [[(1-methylpiperazin-4-yl)sulfonyl]propionyl]-3-thiazol-4-yl-L-alanine amide of (2S,3R,4S)-2-amino-1-cyclohexyl-3,4-dihydroxy-6-methylheptane …” (J Med Chem, 1993).

Data set [1] is described as follows: Solubility at pH 7.4. Format: physicochemical. Particulars: buffer.
Data set [2] is described as follows: Peak concentration was determined in systemic circulation after intraduodenal dose of 10 mg/kg in ferret. Format: ADME, organism-based, Mustela putorius furo. Further details: dose 10 mg/kg, route intraduodenal. The following applies: in vivo, read-out: Activity. In short, it runs like this: (§1)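 Intraduodenal 10 mg/kg to anesthetized rats or ferrets. Compound dissolved in ethanol with 110 mol % HCl, then diluted in aqueous hydroxypropyl methylcellulose to 25% ethanol (10 mg/mL). Plasma sampled id rat 15, 30, 60, 120 min; id ferret 5, 15, 30, 60, 120, 180 min. Drug measured by renin inhibition assay or HPLC. AUC in ng h/mL. Bioavailability is relative to iv 1.0 mg/kg (rat) or 0.3 mg/kg (ferret).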

Data set [3] is described as follows: Bioavailability in the systemic circulation after 30 minutes was determined after intraduodenal dose of 10 mg/kg in rat by HPLC method. Particulars: plasma (systemic circulation), read-out: Plasma level. The format is ADME, organism-based. In short, it runs like this: (§2)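 Screening model in anesthetized rats given 10 mg/kg intraduodenally. Formulation was ethanol stock with 110 mol % HCl, diluted with aqueous hydroxypropyl methylcellulose to 25% ethanol. Systemic and portal blood drawn at 10 and 30 min in the same animals. Drug level (ng/mL) measured by HPLC or renin inhibition assay. Mean ± SEM, n = 3 unless noted.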

Data set [4] can be described thus: Bioavailability in ferret (dose 10 mg/kg i.d.). Format: ADME, organism-based, Mustela putorius furo. The following applies: in vivo. In short, it runs like this: as §1
A short description of data set [5]: Peak concentration was determined in systemic circulation after intraduodenal dose of 10 mg/kg in rat. Also on record: dose 10 mg/kg, route intraduodenal. Format: ADME, organism-based. The following applies: in vivo, read-out: Activity. In short, it runs like this:
as §1

For a further data set, the target named is T1, Renin (Homo sapiens, UniProt P00797).
T1 sequence (P00797 whole entry): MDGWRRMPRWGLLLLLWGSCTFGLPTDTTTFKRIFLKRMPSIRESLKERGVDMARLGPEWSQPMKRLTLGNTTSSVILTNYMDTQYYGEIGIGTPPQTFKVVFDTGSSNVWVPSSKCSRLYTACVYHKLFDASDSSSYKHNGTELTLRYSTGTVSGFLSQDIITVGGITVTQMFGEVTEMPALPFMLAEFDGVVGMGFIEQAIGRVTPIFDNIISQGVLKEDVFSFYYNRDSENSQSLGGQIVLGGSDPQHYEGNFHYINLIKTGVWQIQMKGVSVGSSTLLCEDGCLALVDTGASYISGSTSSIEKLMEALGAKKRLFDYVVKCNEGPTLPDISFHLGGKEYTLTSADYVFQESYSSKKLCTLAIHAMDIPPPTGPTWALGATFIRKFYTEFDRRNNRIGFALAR
In words: Inhibitory concentration against human plasma renin at pH 7.4. The format is cell-free.

Data set [6] is described as follows: Integrated area under the plasma drug level-time curve was determined in systemic circulation after intraduodenal dose of 10 mg/kg in rat. The format is ADME, organism-based. Further details: dose 10 mg/kg, route intraduodenal. In short, it runs like this:
as §1

The nature of data set [7]: Partition coefficient in the octanol/water phase at pH 7.4. Format: physicochemical. In short, it runs like this: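 log P measured by octanol/water partition at pH 7.4.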
Data set [8] is described as follows: Bioavailability in the portal circulation after 30 minutes was determined after intraduodenal dose of 10 mg/kg in rat by HPLC method. Format: ADME, organism-based. The following applies: plasma (portal circulation), read-out: Plasma level. In short, it runs like this:
as §2

Data set [9] in a line: Bioavailability in the systemic circulation after 10 minutes was determined after intraduodenal dose of 10 mg/kg in rat by HPLC method. The format is ADME, organism-based. Particulars: plasma (systemic circulation), read-out: Plasma level. In short, it runs like this:
as §2

The nature of data set [10]: Bioavailability in rat (dose 10 mg/kg i.d.). The format is ADME, organism-based. The following applies: in vivo. In short, it runs like this:
as §1

Data set [11] in a line: Bioavailability in the portal circulation after 10 minutes was determined after intraduodenal dose of 10 mg/kg in rat by HPLC method. The following applies: plasma (portal circulation), read-out: Plasma level. Format: ADME, organism-based. In short, it runs like this:
as §2

The nature of data set [12]: Integrated area under the plasma drug level-time curve was determined in systemic circulation after intraduodenal dose of 10 mg/kg in ferret. Also on record: dose 10 mg/kg, route intraduodenal. Format: ADME, organism-based, Mustela putorius furo. In short, it runs like this:
as §1

The nature of data set [13]: Bioavailability in the systemic circulation after 10 minutes was determined after intraduodenal dose of 10 mg/kg in rat by renin inhibition assay. The format is ADME, organism-based. The following applies: plasma (systemic circulation), read-out: Plasma level. In short, it runs like this:
as §2

Data set [14] is described as follows: Bioavailability in the portal circulation after 10 minutes was determined after intraduodenal dose of 10 mg/kg in rat by renin inhibition assay. The following applies: plasma (portal circulation), read-out: Plasma level. The format is ADME, organism-based. In short, it runs like this:
as §2

Data set [15] is described as follows: Bioavailability in the portal circulation after 30 minutes was determined after intraduodenal dose of 10 mg/kg in rat by renin inhibition assay. The following applies: plasma (portal circulation), read-out: Plasma level. Format: ADME, organism-based. In short, it runs like this: as §2
Data set [16] can be described thus: Bioavailability in the systemic circulation after 30 minutes was determined after intraduodenal dose of 10 mg/kg in rat by renin inhibition assay. Format: ADME, organism-based. The following applies: plasma (systemic circulation), read-out: Plasma level. In short, it runs like this: as §2

≈ marks a conversion by molar mass, not a printed value.

In the case of `CC(C)C[C@H](O)[C@H](O)[C@H](CC1CCCCC1)NC(=O)[C@H](Cn1cccn1)NC(=O)[C@@H](CC(=O)N(C)CCc1ccccn1)Cc1ccccc1`, the concentration in solution in [1] (solubility) came to 0.014 mg/mL (≈ 20.3 µM). Further, the Cmax stood at 0.4 µg/mL in data set [2] and 0.46 µg/mL in [5]. For the same molecule, the concentration at 0.5 h in data set [3] was 0.3 µg/mL; in data set [8], 4.5 µg/mL. Besides, the bioavailability (in general, the share of a dose that reaches the circulation, judged against a reference dose that is usually intravenous) in data set [4] was determined as 35%; in data set [10], 20%. In addition, at Renin, the 50% inhibitory concentration (IC50) (as a rule, the concentration that inhibits the measured activity by half) is 1.6 nM. For the same molecule, the figures for the AUC in data set [6] and in data set [12] were 0.76 µg·h/mL and 0.87 µg·h/mL, respectively. Moreover, the logD (usually lipophilicity at a set pH, counting ionised and neutral species) in data set [7] is greater than 4.2. The concentration at 10 min worked out at 0.22 µg/mL in data set [9] and 2.2 µg/mL in [11].
`COCCN(C)C(=O)C[C@@H](Cc1ccccc1)C(=O)N[C@@H](Cc1cscn1)C(=O)N[C@@H](CC1CCCCC1)[C@@H](O)[C@@H](O)CC(C)C`: the concentration at 0.5 h came out at 0.033 µg/mL in [3] and 0.6 µg/mL in data set [8]. The IC50 against Renin came to 4.1 nM. The results for the concentration at 10 min in data set [9] and in [11] were 0.033 µg/mL and 0.93 µg/mL, respectively.
Regarding `CC(C)C[C@H](O)[C@H](O)[C@H](CC1CCCCC1)NC(=O)[C@H](Cc1cscn1)NC(=O)[C@@H](CC(=O)N(C)CCc1ccncc1)Cc1ccccc1`, the solubility (usually the dissolved amount per volume that the medium holds) in [1] amounted to 0.012 mg/mL (≈ 17 µM). Also, the concentration at 0.5 h in data set [3] worked out at 0.19 µg/mL. Also, the 50% inhibitory concentration (IC50) against Renin turned out to be 3 nM. The molecule further yielded a logD in data set [7] greater than 4.2.
Turning to `COCCOCOCCN(C)C(=O)C[C@@H](Cc1ccccc1)C(=O)N[C@@H](Cc1c[nH]cn1)C(=O)N[C@@H](CC1CCCCC1)[C@@H](O)[C@@H](O)CC(C)C`, the solubility in data set [1] was 0.18 mg/mL (≈ 251 µM). The concentration at 0.5 h in data set [3] is 0.05 µg/mL; in data set [8] it was 0.37 µg/mL. On Renin, the concentration for half-maximal inhibition (IC50) came out at 0.8 nM. Also, the concentration at 10 min is 0.068 µg/mL in [9] and 1.9 µg/mL in [11].
Take `CC(C)C[C@H](O)[C@H](O)[C@H](CC1CCCCC1)NC(=O)[C@H](Cc1cscn1)NC(=O)[C@@H](CC(=O)N(C)CCN1CCN(C)CC1)Cc1ccccc1`: the concentration at 10 min amounted to 0.08 µg/mL in data set [13] and 0.58 µg/mL in data set [14]. For the same molecule, the concentration at 0.5 h turned out to be 0.59 µg/mL in [15] and 0.074 µg/mL in data set [16]. The same molecule displayed an IC50 at Renin of 8.5 nM. The molecule also displayed a logD in [7] of 3.58.
As for `COCCOCOCCN(C)C(=O)C[C@@H](Cc1ccccc1)C(=O)N[C@@H](Cc1cscn1)C(=O)N[C@@H](CC1CCCCC1)[C@@H](O)[C@@H](O)CC(C)C`, in data set [1], the solubility is 0.18 mg/mL (≈ 246 µM). For the same molecule, the values for the concentration at 10 min in [13] and in [14] were 0.3 µg/mL and 3.1 µg/mL, respectively. The concentration at 0.5 h in [15] stood at 3.1 µg/mL; in [16] it was 0.57 µg/mL. For the same molecule, on Renin, 1.6 nM corresponded to half-maximal inhibition (IC50). In data set [7], this molecule displayed a logD greater than 4.6.
Molecule `CC(C)C[C@H](O)[C@H](O)[C@H](CC1CCCCC1)NC(=O)[C@H](Cc1cscn1)NC(=O)[C@@H](CC(=O)N(C)CCn1cccn1)Cc1ccccc1` showed a solubility in data set [1] of 0.044 mg/mL (≈ 63.3 µM). Moreover, the results for the concentration at 0.5 h in data set [3] and in [8] were 0.23 µg/mL and 2.3 µg/mL, respectively. This molecule also yielded an IC50 on Renin of 0.72 nM. Besides, the logD in data set [7] is greater than 4.2. The concentration at 10 min in data set [9] was 0.14 µg/mL; in data set [11], 1.9 µg/mL.
With `CC(C)C[C@H](O)[C@H](O)[C@H](CC1CCCCC1)NC(=O)[C@H](Cc1cscn1)NC(=O)[C@@H](CC(=O)N(C)CCN(C)C)Cc1ccccc1`, the values for the concentration at 10 min in data set [13] and in [14] were 0.6 µg/mL and 1.6 µg/mL, respectively. Besides, the figures for the concentration at 0.5 h in [15] and in data set [16] were 0.78 µg/mL and 0.45 µg/mL, respectively. On Renin, this molecule had an IC50 of 9.4 nM. The molecule also gave a logD in [7] of 3.11.
